Assay results published in ChEMBL document CHEMBL5036324 (J Med Chem, 2021).
Active and inactive are the calls of the source. No cut-off for these calls is given here.

What was measured:
[1] = Acute toxicity in BALB/c mouse assessed as mild diarrhea at 15 to 80 mg/kg, ip administered as single dose; assay type: organism-based; conditions: in vivo, dose 15-80 mg/kg
[2] = Acute toxicity in BALB/c mouse assessed as decrease in locomotor activity at 15 to 80 mg/kg, ip administered as single dose; assay type: organism-based; conditions: in vivo, dose 15-80 mg/kg
[3] = Acute toxicity in BALB/c mouse assessed as body weight loss at 60 mg/kg, ip administered as single dose relative to control; assay type: organism-based; conditions: in vivo
[4] = Toxicity in BALB/c mouse implanted with mouse CT26 cells assessed as decrease in body weight at 25 ug, ip administered once a week for 23 days; assay type: organism-based; conditions: in vivo, 552 h, dose 25 µg, time 23 day
Procedure, shortened: (§1)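 CT26 subcutaneous tumor-bearing BALB/c mice (n = 5) were treated from 100 mm³ tumor volume. TLR7/8 agonist was given ip once weekly, alone or with anti-PD-1 antibody (200 μg ip, twice weekly). Body weight was tracked over the treatment period and reported as mean ± SEM.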

[5] = Toxicity in BALB/c mouse implanted with mouse CT26 cells assessed as decrease in body weight at 25 ug, ip administered once a week in presence of anti-PD-1 antibodies for 23 days; assay type: organism-based; conditions: in vivo, 552 h, dose 25 µg, time 23 day; procedure, shortened: as §1
CT26 [6] = assay: Antitumor immunity against mouse CT26 cells implanted in BALB/c mouse assessed as increase in Teff/Treg ratio at 25 ug, ip administered once a week with anti-PD-1 antibody for 23 days by flow cytometry analysis; assay type: functional, organism-based; conditions: dose 25.0 µg, time 23.0 day
Procedure, shortened: (§2)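 CT26-bearing BALB/c mice (n = 5) were treated ip once weekly with agonist, alone or with anti-PD-1 (200 μg, twice weekly). Tumours were harvested 23 days after implantation, enzymatically and mechanically dissociated into single cells, and stained for surface markers plus intracellular FoxP3 after fixation/permeabilisation. Cells were gated within CD45⁺ for CD11c⁺ DCs, CD11b⁺F4/80⁺MHCII⁺ (M1), CD206⁺ (M2), CD3/CD4/CD8, and CD4⁺CD25⁺FoxP3⁺ Treg, then analysed by flow cytometry.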

CT26 [7] = assay: Antitumor activity against mouse CT26 cells implanted in BALB/c mouse assessed as reduction in tumor volume at 25 ug, ip administered once a week in presence of anti-PD-1 antibodies and measured every 3 days for 23 days; assay type: functional, organism-based; conditions: dose 25.0 µg, time 23.0 day
Procedure, shortened: (§3)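 Subcutaneous CT26 tumours were grown in BALB/c mice, with cells cultured in DMEM/10% FBS. At a mean tumour size of 100 mm³, mice were randomised (n = 5/group). Agonist was given ip once weekly; anti-PD-1 or IgG isotype was given ip at 200 μg twice weekly. Tumour volume (V = 1/2ab²) was measured every 3 days. Mice were euthanised at 2000 mm³.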

[8] = biological target: T1, TLR7 and TLR8 (Homo sapiens) (UniProt Q9NYK1+Q9NR97); assay: Agonist activity at human TLR7/8 expressed in human PBMC cells assessed as induction of G-CSF production by measuring concentration required to induce maximal response incubated for 12 hrs by multiplexed immunoassay; assay type: cell-based; conditions: filed as agonist
Procedure, shortened: (§4)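 Healthy-volunteer PBMCs from a single donor were isolated by Ficoll−Hypaque gradient and plated at 2.0 × 10⁶ cells/mL. They were stimulated for 12 h with escalating compound concentrations. Supernatants were assayed in duplicate on a 41-analyte magnetic bead cytokine/chemokine panel read by Luminex. EC_max is the concentration giving maximal cytokine induction.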

[9] = Acute toxicity in BALB/c mouse assessed as white discharge from eyes at 15 to 80 mg/kg, ip administered as single dose; assay type: organism-based; conditions: in vivo, dose 15-80 mg/kg
CT26 [10] = assay: Antitumor immunity against mouse CT26 cells implanted in BALB/c mouse assessed as increase in infiltration of CD8+ T cytotoxic lymphocytes at 25 ug, ip administered once a week with anti-PD-1 antibody for 23 days by flow cytometry analysis; assay type: functional, organism-based; conditions: dose 25.0 µg, time 23.0 day; procedure, shortened: as §2
[11] = biological target: T1, TLR7 and TLR8 (Homo sapiens); assay: Agonist activity at human TLR7/8 expressed in human PBMC cells assessed as induction of IL-12p40 production by measuring concentration required to induce maximal response incubated for 12 hrs by multiplexed immunoassay; assay type: cell-based; conditions: filed as agonist; procedure, shortened: as §4
CT26 [12] = assay: Antitumor activity against mouse CT26 cells implanted in BALB/c mouse assessed as tumor growth delay at 25 ug, ip administered once per week and measured every 3 days for 23 days; assay type: functional, organism-based; conditions: dose 25.0 µg, time 23.0 day; procedure, shortened: as §3
[13] = Acute toxicity in BALB/c mouse assessed as body weight regain at 60 mg/kg, ip administered as single dose measured after 3 days; assay type: organism-based; conditions: in vivo, 72 h, time 3 day
[14] = biological target: T1, TLR7 and TLR8 (Homo sapiens); assay: Agonist activity at human TLR7/8 expressed in human PBMC cells assessed as induction of IL-10 production by measuring concentration required to induce maximal response incubated for 12 hrs by multiplexed immunoassay; assay type: cell-based; conditions: filed as agonist; procedure, shortened: as §4
[15] = biological target: T1, TLR7 and TLR8 (Homo sapiens); assay: Agonist activity at human TLR7/8 expressed in human PBMC cells assessed as induction of IL-1beta production by measuring concentration required to induce maximal response incubated for 12 hrs by multiplexed immunoassay; assay type: cell-based; conditions: filed as agonist; procedure, shortened: as §4
CT26 [16] = assay: Antitumor immunity against mouse CT26 cells implanted in BALB/c mouse assessed as increase in infiltration of CD4+ TH1 cells at 25 ug, ip administered once a week for 23 days by flow cytometry analysis; assay type: functional, organism-based; conditions: dose 25.0 µg, time 23.0 day; procedure, shortened: as §2
[17] = biological target: T1, TLR7 and TLR8 (Homo sapiens); assay: Agonist activity at human TLR7/8 expressed in human PBMC cells assessed as induction of VEGF secretion incubated for 12 hrs by multiplexed immunoassay; assay type: cell-based; conditions: filed as agonist; procedure, shortened: as §4
[18] = biological target: T1, TLR7 and TLR8 (Homo sapiens); assay: Agonist activity at human TLR7/8 expressed in human PBMC cells assessed as induction of IL-8 production by measuring concentration required to induce maximal response incubated for 12 hrs by multiplexed immunoassay; assay type: cell-based; conditions: filed as agonist; procedure, shortened: as §4
[19] = Acute toxicity in BALB/c mouse assessed as mild diarrhea at 15 to 80 mg/kg, ip administered as single dose measured after 24 hrs; assay type: organism-based; conditions: in vivo, dose 15-80 mg/kg
[20] = Acute toxicity in BALB/c mouse assessed as maximum tolerated dose; conditions: in vivo
[21] = biological target: T1, TLR7 and TLR8 (Homo sapiens); assay: Agonist activity at human TLR7/8 expressed in human PBMC cells assessed as induction of IL-6 production by measuring concentration required to induce maximal response incubated for 12 hrs by multiplexed immunoassay; assay type: cell-based; conditions: filed as agonist; procedure, shortened: as §4
CT26 [22] = assay: Antitumor immunity against mouse CT26 cells implanted in BALB/c mouse assessed as increase in infiltration of CD4+ TH1 cells at 25 ug, ip administered once a week with anti-PD-1 antibody for 23 days by flow cytometry analysis; assay type: functional, organism-based; conditions: dose 25.0 µg, time 23.0 day; procedure, shortened: as §2
[23] = Acute toxicity in BALB/c mouse assessed as white discharge from eyes at 15 to 80 mg/kg, ip administered as single dose measured after 24 hrs; assay type: organism-based; conditions: in vivo, dose 15-80 mg/kg
CT26 [24] = assay: Antitumor immunity against mouse CT26 cells implanted in BALB/c mouse assessed as increase in infiltration of CD8+ T cytotoxic lymphocytes at 25 ug, ip administered once a week for 23 days by flow cytometry analysis; assay type: functional, organism-based; conditions: dose 25.0 µg, time 23.0 day; procedure, shortened: as §2
[25] = Acute toxicity in BALB/c mouse assessed as mortality at 120 mg/kg, ip administered as single dose; assay type: organism-based; conditions: in vivo
[26] = biological target: T1, TLR7 and TLR8 (Homo sapiens); assay: Agonist activity at human TLR7/8 expressed in human PBMC cells assessed as induction of IP-10 production by measuring concentration required to induce maximal response incubated for 12 hrs by multiplexed immunoassay; assay type: cell-based; conditions: filed as agonist; procedure, shortened: as §4
[27] = Subacute toxicity in BALB/c mouse assessed as splenomegaly at 15 mg/kg, ip administered as single dose; assay type: organism-based; conditions: in vivo
Procedure, shortened: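 Subacute toxicity study in BALB/c mice given ip TLR7/8 agonist. Spleens from treated and control groups were weighed and photographed. Body weight was recorded every day.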

[28] = Subacute toxicity in BALB/c mouse assessed as body weight loss at 1.12 g, ip administered as single dose; assay type: organism-based; conditions: in vivo
Procedure, shortened: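 Subacute study in BALB/c mice, with treated and control groups. Body weight was recorded every day. Spleens were weighed and photographed, and tissues were examined by H&E staining.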

[29] = Acute toxicity in BALB/c mouse assessed as decrease in locomotor activity at 15 to 80 mg/kg, ip administered as single dose measured after 24 hrs; assay type: organism-based; conditions: in vivo, dose 15-80 mg/kg
[30] = biological target: T1, TLR7 and TLR8 (Homo sapiens); assay: Agonist activity at human TLR7/8 expressed in human PBMC cells assessed as induction of TNFalpha production by measuring concentration required to induce maximal response incubated for 12 hrs by multiplexed immunoassay; assay type: cell-based; conditions: filed as agonist; procedure, shortened: as §4
[31] = biological target: T1, TLR7 and TLR8 (Homo sapiens); assay: Agonist activity at human TLR7/8 expressed in human PBMC cells assessed as induction of INF-gamma production by measuring concentration required to induce maximal response incubated for 12 hrs by multiplexed immunoassay; assay type: cell-based; conditions: filed as agonist; procedure, shortened: as §4
CT26 [32] = assay: Antitumor immunity against mouse CT26 cells implanted in BALB/c mouse assessed as increase in Teff/Treg ratio at 25 ug, ip administered once a week for 23 days by flow cytometry analysis; assay type: functional, organism-based; conditions: dose 25.0 µg, time 23.0 day; procedure, shortened: as §2
[33] = biological target: T1, TLR7 and TLR8 (Homo sapiens); assay: Agonist activity at human TLR7/8 expressed in human PBMC cells assessed as induction of MCP-1 production by measuring concentration required to induce maximal response incubated for 12 hrs by multiplexed immunoassay; assay type: cell-based; conditions: filed as agonist; procedure, shortened: as §4
[34] = biological target: T1, TLR7 and TLR8 (Homo sapiens); assay: Agonist activity at human TLR7/8 expressed in human PBMC cells assessed as induction of MIP-1alpha production by measuring concentration required to induce maximal response incubated for 12 hrs by multiplexed immunoassay; assay type: cell-based; conditions: filed as agonist; procedure, shortened: as §4

SMILES: CCOCc1nc2c(N)nc3ccccc3c2n1CC(C)(C)O [RESIQUIMOD]
- Activity [1]: Toxic
- Activity [2]: Toxic
- Activity [3]: 8.7%
- Activity [4]: Non-Toxic
- Activity [5]: Non-Toxic
- Activity (CT26 [6]): Active
- Activity (CT26 [7]): Active
- ECmax [8]: 2 µg/mL
- Activity [9]: Toxic
- Activity (CT26 [10]): Active
- ECmax [11]: 2 µg/mL
- Activity (CT26 [12]): Active
- Activity [13]: Non-Toxic
- ECmax [14]: 2 µg/mL
- ECmax [15]: 2 µg/mL
- Activity (CT26 [16]): Active
- Activity [17]: Active
- ECmax [18]: 2 µg/mL
- Activity [19]: Non-Toxic
- MTD [20]: 80 mg/kg
- ECmax [21]: 2 µg/mL
- Activity (CT26 [22]): Active
- Activity [23]: Non-Toxic
- Activity (CT26 [24]): Active
- Activity [25]: Toxic
- ECmax [26]: 2 µg/mL
- Activity [27]: Toxic
- Activity [28]: Toxic
- Activity [29]: Non-Toxic
- ECmax [30]: 2 µg/mL
- ECmax [31]: 2 µg/mL
- Activity (CT26 [32]): Active
- ECmax [33]: 2 µg/mL
- ECmax [34]: 2 µg/mL
